From ChEMBL document CHEMBL1126658, “Thyroid hormone uptake by hepatocytes: structure-activity relationships of phenylanthranilic acids with inhibitory activity” (J Med Chem, 1993)

Tested on: H4
Assay: Compound is evaluated for the inhibition of [125I]T3 uptake by H4 rat hepatoma cells at 0.1 mM
Type: functional
In short: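 H4 rat hepatoma cells grown in DMEM/10% FCS at 37 °C, plated to confluence (2 × 10^6 cells/well), then held overnight in serum-free DMEM. Fresh medium with 10^-11 M [125I]T3 plus test substance (final 0.1 mM from DMSO/ethanol stock; solvent-matched controls), 2 min at 37 °C. Five PBS pH 7.4 washes, 0.1 M NaOH lysis, cell-associated radioactivity counted. Nondisplaceable uptake taken with 10^-5 M unlabeled T3. Percent inhibition vs control, ≥5 replicates.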

Q: How did the inhibition at 100 µM turn out when `O=C(O)c1ccccc1Nc1ccc(Cl)c(Cl)c1` was run?
A: 55.6%

Q: For `O=C(O)c1ccccc1Nc1cccc(Cl)c1`, which inhibition at 100 µM is on record?
A: 51.4%

Q: Which inhibition at 100 µM does the source give for `O=C(O)c1ccccc1Nc1cc(Cl)cc(Cl)c1` here?
A: 60.6%

Q: Which inhibition at 100 µM does the source give for `N#Cc1cccc(Nc2ccccc2C(=O)O)c1` here?
A: 11.6%

Q: With `O=C(O)c1ccccc1Nc1c(Cl)cccc1Cl` as the compound, how does the inhibition at 100 µM read?
A: 54.6%

Q: Which inhibition at 100 µM does the source give for `O=C(O)c1ccccc1Nc1ccc(Cl)c(C(F)(F)F)c1` here?
A: 51%

Q: Which inhibition at 100 µM does the source give for `O=C(O)c1ccccc1Nc1cc(C(F)(F)F)cc(C(F)(F)F)c1` here?
A: 39.5%

Q: `Cc1cccc(Nc2ccccc2)c1C` was tested. Which inhibition at 100 µM did it give?
A: 35.4%

Q: How did the inhibition at 100 µM turn out when `Cc1cccc(Nc2ccccc2C(=O)O)c1` was run?
A: 30%

Q: `COc1ccc(Nc2ccccc2C(=O)O)cc1C(F)(F)F` was tested. Which inhibition at 100 µM did it give?
A: 54%

Q: For `O=C(O)c1ccccc1Nc1cccc(OC(F)(F)C(F)F)c1`, which inhibition at 100 µM is on record?
A: 57%

Q: How did the inhibition at 100 µM turn out when `O=C(O)c1ccccc1Nc1cccc(O)c1` was run?
A: 6.6%

Q: `O=C(O)c1ccccc1Nc1cccc(Br)c1` was tested. Which inhibition at 100 µM did it give?
A: 48.1%

Q: How did the inhibition at 100 µM turn out when `O=C(O)c1ccccc1Nc1cc(Cl)ccc1Cl` was run?
A: 43.2%

Q: `O=C(O)c1ccccc1Nc1ccccc1Cl` was tested. Which inhibition at 100 µM did it give?
A: 44.6%

Q: Which inhibition at 100 µM does the source give for `O=C(O)c1ccccc1Nc1cccc(I)c1` here?
A: 40%

Q: How did the inhibition at 100 µM turn out when `Cc1cccc(C)c1Nc1ccccc1C(=O)O` was run?
A: 48%

Q: Which inhibition at 100 µM does the source give for `O=C(O)c1ccccc1Nc1cc(Br)cc(Br)c1` here?
A: 39.1%

Q: How did the inhibition at 100 µM turn out when `O=C(O)c1ccccc1Nc1cccc(Cl)c1Cl` [CLOFENAMIC ACID] was run?
A: 56.6%

Q: `O=C(O)Cc1ccccc1Nc1c(Cl)cccc1Cl` [DICLOFENAC] was tested. Which inhibition at 100 µM did it give?
A: 38%

Q: `O=C(O)c1ccccc1Nc1ccccc1` [FENAMIC ACID] was tested. Which inhibition at 100 µM did it give?
A: 28%

Q: For `O=C(O)c1ccccc1Nc1cccc(C(F)(F)F)c1` [FLUFENAMIC ACID], which inhibition at 100 µM is on record?
A: 64.4%

Q: With `Cc1ccc(Cl)c(Nc2ccccc2C(=O)O)c1Cl` [MECLOFENAMIC ACID] as the compound, how does the inhibition at 100 µM read?
A: 74.2%

Q: For `Cc1cccc(Nc2ccccc2C(=O)O)c1C` [MEFENAMIC ACID], which inhibition at 100 µM is on record?
A: 60.9%
